This is a sample that favours compounds with a hit; in the whole collection about 4% have one here.
FN deposition inh – fibronectin deposition inhibition | AH1F fibroblasts, Alexa488-fibronectin deposition fluorescence, overnight | inhibition, % at 12.6 µM | 350,000 compounds, 0.086% hits;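 active = mean inhibition across replicates of 30% or more, regardless of how many single replicates reach that level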;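 also: positive control wells lacked labelled fibronectin entirely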
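material = AH1F fibroblast monolayer depositing Alexa488-labelled fibronectin into matrix | amount = 10000 AH1F cells/well | buffer or medium = DMEM plus 2% serum, read in PBS | incubation = 1 h cell adhesion before compound, then overnight fibronectin incubation | detection = fluorescence at 485 nm excitation, 525 nm emission | evaluation = percent inhibition as loss of matrix-bound fibronectin fluorescence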
E-sel inducer – induces E-selectin expression in human endothelial cells | AID 686992 | P16581 | HUVEC E-selectin immunofluorescence imaging; normalized: neutral wells 0, TNF-alpha wells 100 | 260,000 compounds, 0.37% hits | activation, % at 7.58 µM;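 active = mean E-selectin-positive cell signal at least 10% of the positive control, reached in at least 60% of replicates, without over 20% cell loss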
Target sequence (P16581 whole entry, looked up): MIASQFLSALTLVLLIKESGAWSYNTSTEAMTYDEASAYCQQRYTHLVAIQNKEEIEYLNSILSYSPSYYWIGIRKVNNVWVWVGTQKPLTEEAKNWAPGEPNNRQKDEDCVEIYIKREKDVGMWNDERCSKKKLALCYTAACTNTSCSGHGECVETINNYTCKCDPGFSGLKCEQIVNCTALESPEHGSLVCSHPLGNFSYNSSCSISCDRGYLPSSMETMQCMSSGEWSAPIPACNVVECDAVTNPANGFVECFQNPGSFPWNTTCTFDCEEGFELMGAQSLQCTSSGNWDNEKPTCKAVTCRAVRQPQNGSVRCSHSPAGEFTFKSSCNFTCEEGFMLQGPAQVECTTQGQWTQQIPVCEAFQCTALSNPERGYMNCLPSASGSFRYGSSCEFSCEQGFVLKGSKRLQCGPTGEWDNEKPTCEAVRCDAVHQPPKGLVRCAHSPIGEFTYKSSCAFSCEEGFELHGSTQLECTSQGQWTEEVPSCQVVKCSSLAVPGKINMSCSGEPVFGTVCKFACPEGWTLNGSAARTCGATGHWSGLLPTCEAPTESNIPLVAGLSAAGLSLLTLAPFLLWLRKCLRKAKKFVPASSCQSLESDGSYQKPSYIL
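System: HUVEC, human umbilical vein endothelial cells; quantity: 3,000 cells/well; buffer or medium: EGM-2 medium, gelatin-coated wells; dosing: single-point compound dose; detection: immunofluorescence imaging; evaluation: % PE-positive cells; benchmarks: TNF-alpha, DMSO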
SIRT5 block – inhibitors of human sirtuin-5 desuccinylase | inhibition, % at 15 µM | Purified SirT5, succinyl-peptide AMC, trypsin-coupled fluorescence | 330,000 compounds, 1.1% hits | AID 652115; in the data active = inhibition above about 15%
Statin myotox sup – protects C2C12 myotubes from simvastatin toxicity; ATP luminescence, 48 h; scaled: DMSO 0, geranylgeraniol control 100; rescue of ATP level, % at 7.49 µM; 330,000 compounds, 0.78% hits; AID 602340;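 active = mean ATP rescue above about 67%, or every replicate alone reaching that limit, limit read from the data, passing the limit was not always enough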;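 also: myotubes were challenged with 10 µM simvastatin during compound exposure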
FGF22 binding – shifts melting point of recombinant human FGF22; Q9HCT0; recombinant FGF22 thermal shift, SYPRO orange fluorescence; percent of sucrose octasulfate shift, DMSO zero; activity (Tm shift, normalised), % at 9.99 µM; 340,000 compounds, 1.5% hits;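 active = mean Tm shift, scaled 0 neutral to 100 positive control, at about 1.3% or above, every replicate too, limit read from the data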
rRNA inh HTS – selective bacterial rRNA inhibition in E. coli; AID 720706; GFP signal change (wild-type ribosome), % (concentration not given with the values); E. coli WT GFP vs humanized-ribosome RFP mutants, fluorescence, 24 h; stronger effect = lower value; DMSO median 0, no signal -100; 350,000 compounds, 1.6% hits;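 active = significant combined selectivity score with lowered wild-type GFP, culture density cut under 30%, mutant RFP and density less affected; inactive = any of these conditions unmet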
* = called active by the depositor; u = inconclusive; x = not tested or not shown.

SMILES	FN deposition inh	E-sel inducer	SIRT5 block	Statin myotox sup	FGF22 binding	rRNA inh HTS
CCCNC(=O)c1ccc(C2SCC(=O)N2Cc2ccccc2)cc1 (centres undefined)	-4	x	0	x	44*	4
CC(C)CN(CC(C)C)c1nn[nH]n1	-5	0	x	114*	0	5
O=C(NCCN1CCOCC1)C1CCC(CNS(=O)(=O)c2ccc(Cl)cc2)CC1 (centres undefined)	x	x	24*	-8	0	18
C=C(C)COc1ccc2oc(C)c(C(=O)OCCOC)c2c1	-5	x	x	106*	x	x
C[C@@H]1CCCCO[C@H](CN(C)C(=O)Nc2ccc(F)cc2)[C@@H](C)CN([C@@H](C)CO)C(=O)c2cc(NS(=O)(=O)c3ccc(Cl)cc3)ccc2O1	-6	0	3	x	x	6
Cc1noc(C)c1NC(=O)N[C@@H]1CC[C@H](CC(=O)N2CCCCC2)O[C@@H]1CO	x	0	-4	0	0	3
COc1cc(OC)c(-c2c3cc(O)c(=O)cc-3oc3cc(O)c(O)cc23)cc1OC	-4	x	7	x	1	75
Cc1ccc(SCc2[nH]nc3c2C(c2ccco2)C(C#N)=C(N)O3)cc1 (centres undefined)	x	x	x	13	x	x
C[C@@H]1CCCCO[C@H](CN(C)C(=O)CCCN(C)C)[C@@H](C)CN([C@H](C)CO)C(=O)c2cc(NC(=O)CCC(F)(F)F)ccc2O1	x	0	0	-10	1.5*	2
COCC#Cc1cnc2c(c1)C(=O)N([C@@H](C)CO)C[C@@H](C)[C@@H](CN(C)C(=O)C1CCCCC1)O2	x	0	-1	5	0	4
O=C1c2ccccc2NC(c2ccc(-c3cccc([N+](=O)[O-])c3)o2)N1O (centres undefined)	14	-2	-2	x	1	-21*
COCCCNC1=C(Cl)C(=O)c2ccccc2C1=O	1	0	0	x	0	-40*
C[C@@H]1CN([C@@H](C)CO)C(=O)c2cc(NC(=O)Nc3cccc4ccccc34)ccc2O[C@@H](C)CCCCO[C@@H]1CN(C)CC1CCCCC1	x	0	3	x	1	-4
COc1ccc(NC(=O)Nc2cccc3c2O[C@@H](CN(C)Cc2ccc(Oc4ccccc4)cc2)[C@@H](C)CN([C@@H](C)CO)C3=O)cc1	x	x	15*	u	-1	-2
CCOC(=O)c1c(NC(=O)CC(C)C)sc(C(C)=O)c1C	x	x	x	-2	x	x
COc1ccc([C@H]2C/C=C\C[C@H](c3ccccc3)NC(=O)CCC(=O)N2)c(OC)c1	2	x	x	x	x	4
O=S(=O)(NCc1csc(-c2cccs2)n1)c1cccc(C(F)(F)F)c1	-10	60*	x	131*	0	-36
C[C@@H]1CCCCO[C@H](CN(C)C(=O)CCC(F)(F)F)[C@H](C)CN([C@H](C)CO)C(=O)c2cc(NS(=O)(=O)c3ccc(Cl)cc3)ccc2O1	-3	0	13	x	-1	-1
CN(/N=C/c1cc(Cl)ccc1O)C1=NS(=O)(=O)c2ccccc21	-2	0	-2	-1	0	-21*
Cc1ccc(NC(=O)COC(=O)c2ccccc2Cl)cc1S(=O)(=O)N(C)C	0	0	-3	x	0	-34*
CCC(C)C(=O)Nc1ccc([N+](=O)[O-])cc1OC (centres undefined)	11	x	-1	-1	43*	7
COc1ccccc1S(=O)(=O)N[C@H]1C=C[C@H](CC(=O)N2CCCCC2)O[C@H]1CO	x	0	1	7	0	-1
O=C(O)CCNC(=O)c1ccc(NC(=O)Cc2ccc(Cl)cc2)cc1	12	0	26*	x	x	9
COc1ccc(-c2noc(=O)n2Cc2ccc(F)cc2Cl)cc1	2	0	-17	18	0	-10
C[C@@H]1CN([C@H](C)CO)C(=O)Cc2cc(NS(=O)(=O)c3ccc(F)cc3)ccc2O[C@@H]1CN(C)Cc1ccc(-c2ccccc2)cc1	x	0	x	40	x	2
SMILES	FN deposition inh	E-sel inducer	SIRT5 block	Statin myotox sup	FGF22 binding	rRNA inh HTS
C[C@H](CO)N1C[C@H](C)[C@H](CN(C)C)Oc2cc(C#Cc3ccccc3)ccc2S1(=O)=O	x	x	0	1	0	2
O=C(c1cccc(F)c1)N1CCCC(C(=O)N2CCCCC2)C1 (centres undefined)	-4	x	22*	31	0	8
CC1=Nc2ccccc2/C1=C/c1c(N)n2c(S(=O)(=O)CC(C)C)nsc2nc1=O	-11	x	6	x	44*	-50
CS(=O)(=O)N1CCN(C(=O)c2c(F)cccc2F)CC1	x	x	x	20	x	x
Cc1ccc(C(=O)COC(=O)c2ccc3c(c2)C(=O)N(c2cccc4ncccc24)C3=O)cc1	x	x	18*	x	0	10
O=C(COC(=O)c1ccccn1)Nc1ccccc1OC(F)F	-6	x	-2	x	43*	6
CCC(=O)N1C[C@H](C)[C@H](OC)CN(C)C(=O)c2ccc(NC(=O)NC(C)C)cc2OC[C@H]1C	-9	0	-1	x	1	0
CN1C(=O)c2cc(NS(=O)(=O)c3ccccc3Cl)ccc2OC[C@H]2O[C@H](CC(=O)O)CC[C@H]21	7	0	-10	12	0	5
N/C(Cc1ccc(Cl)cc1Cl)=N\OC(=O)c1ccccc1	-4	0	0	-2	0	-31*
COc1ccccc1NS(=O)(=O)c1cccc(-n2c(O)c(C=Nc3ccccc3C(=O)O)c3ccccc3c2=O)c1	-13	x	11	x	x	-25*
Cc1nc2nc(SCC(=O)O)nn2c(C)c1Cc1c(F)cccc1Cl	4	x	1	x	0	-10
O=C(NCC[C@H]1CC[C@H](NC(=O)c2ccc3c(c2)OCO3)[C@@H](CO)O1)Nc1ccc(Cl)cc1	-17	1	1	-2	0	-11
Cn1c(N)c(C(=O)COC(=O)CNC(=O)c2ccccc2)c(=O)n(C)c1=O	4	0	2	-7	0	8
Cc1ccc2nc(-c3cccnc3)c(Nc3ccccc3C)n2c1	7	0	4	2	0	1
O=C1c2ccccc2-c2ccc(C(=O)N3CCCCC3)cc21	11	-1	-2	x	x	-25*
Fc1ccc(Br)cc1C1C=C(c2ccc(Br)cc2)Nc2ncnn21 (centres undefined)	0	x	-2	34	x	-30*
CN1CCN(C(=O)C[C@H]2CC[C@@H]3[C@H](COC[C@@H](O)CN3C(=O)Nc3cc(Cl)cc(Cl)c3)O2)CC1	0	0	2	-22	0	-26
O=c1c2cc(F)ccc2sn1-c1ccccc1Cl	41*	0	-2	13	0	-51
CCN=c1scc(C)n1/N=C/c1cc(Br)c(O)c(Br)c1	1	x	-2	x	43*	-22
O=C(/C=C/Nc1ccccc1C(F)(F)F)c1ccco1	-1	1	3	6	42	-22*
Cc1ccc(S(=O)(=O)Nc2cccc3c2O[C@H](CN(C)C(=O)Nc2ccccc2)[C@H](C)CN([C@H](C)CO)C3=O)cc1	x	0	-2	56	0	-1
O=C(CSc1ccc2c(c1)OCCO2)Nc1ccc(Br)cc1	x	x	x	102*	x	x
CCNC(=O)Nc1ccc2c(c1)C(=O)N(C)[C@@H]1CC[C@@H](CC(=O)NCCOC)O[C@H]1CO2	-5	0	-5	-23	0	3
COc1ccc(S(=O)(=O)N(C)CC(=O)Nc2ccc(C)cc2)cc1OC	-15	3	3	x	43*	-6
O=C1CCCC2=C1C(c1ccccc1)CC(=O)N2c1ccc(F)cc1F (centres undefined)	7	x	-2	x	43*	0
